ChEMBL document CHEMBL2385009, “Guaiane-type sesquiterpenes from Curcuma phaeocaulis and their inhibitory effects on nitric oxide production” (J Nat Prod, 2013)

Experiments:
RAW264.7 [1] = experiment: Cytotoxicity against mouse RAW264.7 cells at IC50 by MTT assay; format: cell-based
RAW264.7 [2] = experiment: Antiinflammatory activity in mouse RAW264.7 cells assessed as inhibition of LPS-induced nitric oxide production after 24 hrs by Griess assay; format: functional, cell-based; conditions: RAW264.7, 24 h
Summary of the method: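 RAW 264.7 cells seeded at 1 × 10^5 cells/well, stimulated with LPS 1 μg/mL with or without test compound, 37 °C for 24 h. Nitrite in cell-free supernatant, taken as the NO indicator, measured by Griess reaction: supernatant mixed 1:1 with equal parts 1% sulfanilamide in 5% phosphoric acid and 0.1% N-(1-naphthyl)ethylenediamine, absorbance at 540 nm. Values given as IC50.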

| Compound | IC50 (RAW264.7 [2]) [µM] | Activity (RAW264.7 [1]) |
| --- | --- | --- |
| CC(C)=C1C[C@H]2[C@@H](CC[C@]2(C)O)C(CO)=CC1=O | 12.9 | Non-toxic |
| CC1=C2C[C@@H]3[C@H](CC[C@@]3(C)O)[C@@](C)(O)C[C@@H]2OC1=O | 57.9 | Non-toxic |
| Cc1cc(=O)c(C(C)(C)O)cc2c1CC[C@]2(C)O | 5.9 | Non-toxic |
| CC(C)=C1C[C@H]2[C@@H](CC[C@]2(C)O)[C@@](C)(O)CC1=O | 10.3 | Non-toxic |
| CC1=C2C[C@]3(O)[C@H](C)CC[C@H]3[C@@](C)(O)C=C2OC1=O | 30.1 | Non-toxic |
| CC1=CC(=O)CC[C@@H]2[C@@](C)(O)CC[C@@]12O | 19.6 | Non-toxic |
| CC1=C[C@@]2(O)O[C@@]3(CC2=C(C)C)[C@H](C)CC[C@@H]13 | 52.2 | Non-toxic |
| CC(C)C1=C[C@@H]2[C@@H](CC[C@@H]2C)[C@@](C)(O)CC1 | 11.4 | Non-toxic |
| CC(C)=C1C[C@H]2[C@H](CC[C@]2(C)O)[C@](C)(O)CC1=O [(1S,4S,5S,10R)-ZEDOARONDIOL] | 16.7 | Non-toxic |
| CC(=O)CCc1ccc(C(C)(C)O)c(=O)cc1C [CURCUMADIONOL] | 54.2 | Non-toxic |
| C[C@]12CCC(=O)C=C1CC[C@@H]1[C@@H]2[C@@H](O)C[C@@]2(C)[C@H]1CC[C@]2(O)C(=O)CO [HYDROCORTISONE] | 43.8 | – |
| COc1ccc2c(c1)c(CC(=O)O)c(C)n2C(=O)c1ccc(Cl)cc1 [INDOMETHACIN] | 12.1 | – |
| C=C1C[C@]2(O)O[C@@]3(CC2=C(C)C)[C@@H](C)CC[C@@H]13 [ISOCURCUMENOL] | 9.8 | Non-toxic |
| CC1=CC(=O)[C@@]2(C[C@]3(O)[C@@H](C)CC[C@@H]13)OC2(C)C [OXYCURCUMENOL EPOXIDE] | 57.4 | Non-toxic |
| CC1=CC(=O)C(=C(C)C)C[C@@]2(O)[C@H]1CC[C@]2(C)O [PROCURCUMADIOL] | 11.7 | Non-toxic |
| CC1=CC(=O)C(=C(C)C)C[C@H]2[C@H]1CC[C@]2(C)O [PROCURCUMENOL] | 13.7 | Non-toxic |
| CC1=C2C[C@H]3[C@H](CC[C@]3(C)O)[C@@](C)(O)C[C@@H]2OC1=O [ZEDOALACTONE C] | 61.8 | Non-toxic |
| CC1=C2C[C@@H]3[C@@](C)(O)CC[C@]34O[C@]4(C)[C@H](O)[C@]2(O)OC1=O [ZEDOAROLIDE A] | 87.1 | Non-toxic |
| CC1=C2C[C@H]3[C@H](CC[C@]3(C)O)[C@@](C)(O)C[C@]2(O)OC1=O [ZEDOAROLIDE B] | 4.6 | Non-toxic |
| CC(C)=C1C[C@H]2[C@@H](CC[C@]2(C)O)[C@](C)(O)CC1=O [ZEDOARONDIOL] | 54.2 | Non-toxic |

The next compounds have a lower IC50 (RAW264.7 [2]) than those just listed; values first:

| IC50 (RAW264.7 [2]) [µM] | Compound | Activity (RAW264.7 [1]) |
| --- | --- | --- |
| 1.5 | CC1=C2C[C@H]3[C@@](C)(O)CC[C@@]34O[C@@]2(C[C@@]4(C)O)OC1=O | Non-toxic |
| 1.9 | CC1=C2C[C@@H]3[C@H](CC[C@@]3(C)O)[C@](C)(O)C[C@H]2OC1=O | Non-toxic |
| 2.9 | CC1=C2C[C@H]3[C@H](CC[C@]3(C)O)[C@](C)(O)C=C2OC1=O | Non-toxic |
| 3 | CC1=C2C[C@@H]3[C@@](C)(O)CC[C@@]3(O)[C@](C)(O)C=C2OC1=O | Non-toxic |
| 4.3 | CC(C)C1=C[C@H]2[C@@H](CC[C@]2(C)O)[C@](C)(O)CC1 [ALISMOXIDE] | Non-toxic |
| 4.2 | CC1=C[C@]2(O)O[C@@]3(CC2=C(C)C)[C@@H](C)CC[C@@H]13 [CURCUMENOL] | Non-toxic |
| 1.4 | CC(C)=C1C[C@H]2[C@H](CC[C@]2(C)O)[C@@](C)(O)CC1=O [ISOZEDOARONDIOL] | Non-toxic |
| 1.6 | CC1=C2C[C@H]3[C@H](CC[C@]3(C)O)[C@@](C)(O)C[C@H]2OC1=O [ZEDOALACTONE A] | Non-toxic |
| 1.3 | CC1=C2C[C@@H]3[C@@](C)(O)CC[C@]3(O)[C@](C)(O)C=C2OC1=O [ZEDOALACTONE B] | Non-toxic |
| 1.6 | CC1=C2C[C@@H]3[C@@](C)(O)CC[C@]3(O)[C@@](C)(O)C=C2OC1=O [ZEDOALACTONE D] | Non-toxic |
